The source of these data is ChEMBL document CHEMBL1938254, “Semisynthetic neoboutomellerone derivatives as ubiquitin-proteasome pathway inhibitors” (Bioorg Med Chem, 2012).

What all share (assay type): cell-based
The test system of test [1] is DLD-1. The test can be described thus: Inhibition of 20S proteasome in human DLD1 cells transfected with 4Ub-Luc gene assessed as bioluminescence induction factor at 5 uM after 8 hrs by luciferase reporter gene assay relative to epoxomicin. In a few lines: (§1)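 Stably transfected DLD-1 cells expressing 4Ub-Luc reporter, cultured in MEM with 5% heat-inactivated serum. Seeded at 10⁴ cells/well and treated with compound or solvent for 8 h. Luciferase activity in lysates read by luminometer. Induction factor = signal of treated over untreated cells, normalised to epoxomicin at 10^-7 M run in parallel (set to 100). IF ≥10 counted active.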

The nature of test [2]: Inhibition of peptide-glutamyl-peptide-hydrolyzing activity of 20S proteasome in human DLD1 cells transfected with 4Ub-Luc gene using Z-Leu-Leu-Glu-AMC as substrate after 6 hrs by spectrofluorometric analysis. The following applies: dld-1. In a few lines: (§2)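 DLD-1 4Ub-Luc cells seeded at 10⁴ cells/well, exposed to compound or solvent for 6 h, then 30 min in reaction buffer (30 mM Tris–HCl pH 7.5, 1 mM ATP). Chymotrypsin-like and PGPH activities read with specific fluorogenic substrates.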

Test [3] has as its system DLD-1. The test can be described thus: Inhibition of 20S proteasome activity in human DLD1 cells transfected with 4Ub-Luc gene assessed as bioluminescence induction factor at 10 uM after 8 hrs by luciferase reporter gene assay relative to epoxomicin. In outline: as §1
In test [4] the test system is DLD-1. The test can be described thus: Inhibition of 20S proteasome in human DLD1 cells transfected with 4Ub-Luc gene assessed as bioluminescence induction factor at 0.5 uM after 8 hrs by luciferase reporter gene assay relative to epoxomicin. In a few lines: as §1
Test [5] is described as follows: Inhibition of chymotrypsin-like activity of 20S proteasome in human DLD1 cells transfected with 4Ub-Luc gene using Succinyl-Leu-Leu-Val-Tyr-AMC as substrate after 6 hrs by spectrofluorometric analysis. The following applies: dld-1. In outline: as §2
In test [6] the test system is DLD-1. Briefly: Inhibition of 20S proteasome in human DLD1 cells transfected with 4Ub-Luc gene assessed as bioluminescence induction factor at 1 uM after 8 hrs by luciferase reporter gene assay relative to epoxomicin. In a few lines: as §1

Each structure is given as a SMILES string. “And” between values parts separate entries of the source, which are not always exact repeats. Identical values can stand only once.

`C=C(C(=O)[C@H](O)[C@@H](C)[C@H]1[C@@H](OC(C)=O)C[C@@]2(C)[C@@H]3CC[C@H]4[C@H](C)C(=O)C=C[C@@]45C[C@@]35CC[C@]12C)[C@@H](C)COCOC(C)=O`: the fold change (FC) in the test on DLD-1 [1] is 34; with DLD-1 [3], 3; with DLD-1 [4] it was 1.7; with DLD-1 [6] it was 40. The IC50 in test [2] worked out at 31 µM; in test [5], 22 µM.
With `C=C(C(=O)[C@H](OC(C)=O)[C@@H](C)[C@H]1[C@@H](OC(C)=O)C[C@@]2(C)[C@@H]3CC[C@H]4[C@H](C)C(=O)C=C[C@@]45C[C@@]35CC[C@]12C)C(C)C`, the fold change (FC) in the test with DLD-1 [1] came out at 74; in the test with DLD-1 [3] it was 19; in the test with DLD-1 [6], 7.2. Besides, the IC50 in test [2] and in test [5] was more than 1000 µM throughout.
Regarding `C=C(C(=O)[C@H](OC(C)=O)[C@@H](C)[C@H]1[C@@H](OC(C)=O)C[C@@]2(C)[C@@H]3CC[C@H]4[C@H](C)/C(=N\NC(N)=O)C=C[C@@]45C[C@@]35CC[C@]12C)[C@@H](C)CO`, the results for the fold change (FC) in the test on DLD-1 [1], in the test with DLD-1 [3] and in the test with DLD-1 [6] were 99, 30 and 1.4, respectively. In addition, the IC50 in test [2] is 4.1 µM; in test [5] it was 8.6 µM.
For `C=C(C(=O)[C@H](OC(C)=O)[C@@H](C)[C@H]1[C@@H](OC(C)=O)C[C@@]2(C)[C@@H]3CC[C@H]4[C@H](C)/C(=N/O)C=C[C@@]45C[C@@]35CC[C@]12C)[C@@H](C)CO`, the fold change (FC) in the test with DLD-1 [1] is 103; in the test with DLD-1 [4] it was 1; in the test with DLD-1 [6] it was 1.
As to `C=C(C(=O)[C@H](O)[C@@H](C)[C@H]1[C@@H](OC(C)=O)C[C@@]2(C)[C@@H]3CC[C@H]4[C@H](C)C(=O)C=C[C@@]45C[C@@]35CC[C@]12C)C(C)C`, the fold change (FC) with DLD-1 [1] was determined as 65; with DLD-1 [3] it was 20; in the test on DLD-1 [6], 2.4. Also, the IC50 in test [2] and in test [5] was more than 1000 µM each time.
As for `C=C(C(=O)[C@H](OC(C)=O)[C@@H](C)[C@H]1[C@@H](OC(C)=O)C[C@@]2(C)[C@@H]3CC[C@H]4[C@H](C)C(=O)C=C[C@@]45C[C@@]35CC[C@]12C)[C@@H](C)COC(=O)CNC(=O)OC(C)(C)C`, the figures for the fold change (FC) in the test on DLD-1 [1], with DLD-1 [3] and in the test with DLD-1 [6] were 43, 10 and 14, respectively. Further, the IC50 in test [2] was more than 1000 µM; in test [5] it was 92 µM.
For the molecule `COCC(C(=O)[C@H](O)[C@@H](C)[C@H]1[C@@H](OC(C)=O)C[C@@]2(C)[C@@H]3CC[C@H]4[C@H](C)C(=O)C=C[C@@]45C[C@@]35CC[C@]12C)[C@@H](C)CO` (stereo partly drawn), the fold change (FC) is 1.2 with DLD-1 [1], 2.6 in the test with DLD-1 [3], 0.9 in the test with DLD-1 [4] and 1.1 in the test on DLD-1 [6].
Take `C=CC(=O)OC[C@H](C)C(=C)C(=O)[C@H](OC(C)=O)[C@@H](C)[C@H]1[C@@H](OC(C)=O)C[C@@]2(C)[C@@H]3CC[C@H]4[C@H](C)C(=O)C=C[C@@]45C[C@@]35CC[C@]12C`: the fold change (FC) is 18 in the test with DLD-1 [1], 2.2 in the test on DLD-1 [3], 1.4 in the test with DLD-1 [4] and 20 in the test on DLD-1 [6]. In addition, the results for the IC50 in test [2] and in test [5] were 13 µM and 14 µM, respectively.
For `C=C(C(=O)[C@H](OC(=O)CCC(=O)O)[C@@H](C)[C@H]1[C@@H](OC(C)=O)C[C@@]2(C)[C@@H]3CC[C@H]4[C@H](C)C(=O)C=C[C@@]45C[C@@]35CC[C@]12C)[C@@H](C)COC(C)=O`, the fold change (FC) in the test with DLD-1 [1] turned out to be 16; in the test on DLD-1 [3], 3; with DLD-1 [4], 2; in the test with DLD-1 [6] it was 69. Also, the IC50 in test [2] is 10 µM; in test [5], 12 µM.
Turning to `C=C(C(=O)[C@H](OC(C)=O)[C@@H](C)[C@H]1[C@@H](OC(C)=O)C[C@@]2(C)[C@@H]3CC[C@H]4[C@H](C)C(=O)C=C[C@@]45C[C@@]35CC[C@]12C)[C@@H](C)COC(=O)CCC(=O)O`, the fold change (FC) is 20 and 15 with DLD-1 [1]; 4.4 and 3.7 in the test with DLD-1 [3]; 1.4 and 2 with DLD-1 [4]; 45 and 61 with DLD-1 [6]. The IC50 in test [2] was determined as 37 µM; in test [5], 25 µM.
`C=C(C(=O)[C@H](O)[C@@H](C)[C@H]1[C@@H](OC(C)=O)C[C@@]2(C)[C@@H]3CC[C@H]4[C@H](C)C(=O)C=C[C@@]45C[C@@]35CC[C@]12C)[C@@H](C)COC(=O)N1CCN(C)CC1`: the fold change (FC) with DLD-1 [1] is 7.1 and 4.5; with DLD-1 [3], 1.5 and 1.4; with DLD-1 [4] it was 15.4 and 12; with DLD-1 [6], 69 and 70.
As for `C=C(C(=O)[C@H](OC(C)=O)[C@@H](C)[C@H]1[C@@H](OC(C)=O)C[C@@]2(C)[C@@H]3[C@H]4O[C@H]4[C@H]4[C@H](C)C(=O)C=C[C@@]45C[C@@]35CC[C@]12C)[C@@H](C)CO`, the fold change (FC) in the test on DLD-1 [1] was found to be 72; in the test with DLD-1 [3] it was 15; in the test with DLD-1 [6], 2.8. The IC50 is 60 µM in test [2] and 48 µM in test [5].
On the same counts, the results for `C=C(C(=O)[C@H](OC(C)=O)[C@@H](C)[C@H]1[C@@H](OC(C)=O)C[C@@]2(C)[C@@H]3CC[C@H]4[C@H](C)/C(=N\OC)C=C[C@@]45C[C@@]35CC[C@]12C)[C@@H](C)CO` are 3.4, 24, 0.7, 12 µM and 11 µM.
On the same counts, the results for `CC(=O)O[C@H]1C[C@@]2(C)[C@@H]3CC[C@H]4[C@H](C)C(=O)C=C[C@@]45C[C@@]35CC[C@]2(C)[C@H]1[C@H](C)[C@@H](O)C(=O)C=C(C)C` are 5.2, 53, 1.1, more than 1000 µM and more than 1000 µM.
With `C=C(C(=O)[C@H](OC(=O)CNC(=O)OC(C)(C)C)[C@@H](C)[C@H]1[C@@H](OC(C)=O)C[C@@]2(C)[C@@H]3CC[C@H]4[C@H](C)C(=O)C=C[C@@]45C[C@@]35CC[C@]12C)[C@@H](C)CO`, the fold change (FC) with DLD-1 [1] worked out at 36; in the test on DLD-1 [3], 5; in the test on DLD-1 [4], 2; with DLD-1 [6], 14.
Turning to `C=C(C(=O)[C@H](OC(C)=O)[C@@H](C)[C@H]1[C@@H](OC(C)=O)C[C@@]2(C)[C@@H]3CC[C@H]4[C@H](C)C(=O)C=C[C@@]45C[C@@]35CC[C@]12C)[C@@H](C)COC`, the fold change (FC) was found to be 44 with DLD-1 [1], 1.4 with DLD-1 [4] and 40 with DLD-1 [6]. For the same molecule, the IC50 in test [2] is 100 µM; in test [5], 86 µM.
Regarding `C=C(C(=O)[C@H](O)[C@@H](C)[C@H]1[C@@H](OC(C)=O)C[C@@]2(C)[C@@H]3CC[C@H]4[C@H](C)C(=O)C=C[C@@]45C[C@@]35CC[C@]12C)[C@@H](C)COC(=O)CNC(=O)OC(C)(C)C`, the figures for the fold change (FC) in the test with DLD-1 [1], in the test on DLD-1 [3] and with DLD-1 [6] were 47, 16 and 4.8, respectively. Also, the IC50 in test [2] and in test [5] was more than 1000 µM throughout.
Turning to `C=C(C(=O)[C@H](OC(C)=O)[C@@H](C)[C@H]1[C@@H](OC(C)=O)C[C@@]2(C)[C@@H]3CC[C@H]4[C@H](C)/C(=N/OCc5ccccc5)C=C[C@@]45C[C@@]35CC[C@]12C)[C@@H](C)CO`, the results for the fold change (FC) with DLD-1 [1], in the test on DLD-1 [3] and with DLD-1 [6] were 12, 5.6 and 0.8, respectively. Moreover, the IC50 was 11 µM in test [2] and 10 µM in test [5].
The like results for `C=C(C(=O)[C@H](OC(C)=O)[C@@H](C)[C@H]1[C@@H](OC(C)=O)C[C@@]2(C)[C@@H]3CC[C@H]4[C@H](C)C(=O)CC[C@@]45C[C@@]35CC[C@]12C)[C@@H](C)CO` were, in that order, 45, 48, 0.9, 13 µM and 17 µM.
In the case of `C=C(C(=O)[C@H](OC(C)=O)[C@@H](C)[C@H]1[C@@H](OC(C)=O)C[C@@]2(C)[C@@H]3CC[C@H]4[C@H](C)C(=O)C=C[C@@]45C[C@@]35CC[C@]12C)[C@@H](C)COP(=O)(O)O`, the fold change (FC) with DLD-1 [1] was 3 and 4.4; with DLD-1 [3], 46 and 51; in the test on DLD-1 [6], 0.9 and 1. Moreover, the figures for the IC50 in test [2] and in test [5] were more than 1000 µM and 92 µM, respectively.
In the case of `C=C(C(=O)[C@H](O)[C@@H](C)[C@H]1[C@@H](OC(C)=O)C[C@@]2(C)[C@@H]3CC[C@H]4[C@H](C)C(=O)C=C[C@@]45C[C@@]35CC[C@]12C)[C@@H](C)COC(=O)CN(C)C`, the fold change (FC) in the test with DLD-1 [1] is 35 and 34; with DLD-1 [3], 6.8 and 4; with DLD-1 [4], 1.3; in the test with DLD-1 [6], 22 and 17.
